According to ChEMBL document CHEMBL1140227, “Histone deacetylase inhibitors through click chemistry” (J Med Chem, 2008):

Assays:
Format in all cases: functional
HCT-116 = experiment: Growth inhibition of human HCT116 cells at 10 uM relative to control; settings: values are per cent of control
Method in brief: (§1)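 Single-dose preliminary screen in the NCI human cancer cell line panel, run by the NIH. Percent inhibition of cell line growth was calculated by comparison with untreated samples.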

HCT-15 = experiment: Growth inhibition of human HCT15 cells at 10 uM relative to control; settings: values are per cent of control; method in brief: as §1
HT-29 = experiment: Growth inhibition of human HT-29 cells at 10 uM relative to control; settings: values are per cent of control; method in brief: as §1
KM12 = experiment: Growth inhibition of human KM12 cells at 10 uM relative to control; settings: values are per cent of control; method in brief: as §1
SW-620 = experiment: Growth inhibition of human SW620 cells at 10 uM relative to control; settings: values are per cent of control
Method in brief: (§2)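 Single-dose NCI human tumour cell line screen, run by the NIH. Percent inhibition of cell line growth was calculated by comparison with untreated samples.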

BT-549 = experiment: Growth inhibition of human BT549 cells at 10 uM relative to control; settings: values are per cent of control; method in brief: as §1
MCF7 = experiment: Growth inhibition of human MCF7 cells at 10 uM relative to control; settings: values are per cent of control; method in brief: as §1
MDA-MB-231 = experiment: Growth inhibition of human MDA-MB-231 cells at 10 uM relative to control; settings: values are per cent of control; method in brief: as §1
MDA-MB-435 = experiment: Growth inhibition of human MDA-MB-435 cells at 10 uM relative to control; settings: values are per cent of control; method in brief: as §1
MDA-MB-468 = experiment: Growth inhibition of human MDA-MB-468 cells at 10 uM relative to control; settings: values are per cent of control; method in brief: as §1
NCI/ADR-RES = experiment: Growth inhibition of human NCI/ADR-RES cells at 10 uM relative to control; settings: values are per cent of control; method in brief: as §1
T47D = experiment: Growth inhibition of human T47D cells at 10 uM relative to control; settings: values are per cent of control; method in brief: as §2
IGROV-1 = experiment: Growth inhibition of human IGROV1 cells at 10 uM relative to control; settings: values are per cent of control; method in brief: as §1
OVCAR-3 = experiment: Growth inhibition of human OVCAR-3 cells at 10 uM relative to control; settings: values are per cent of control; method in brief: as §1
OVCAR-4 = experiment: Growth inhibition of human OVCAR4 cells at 10 uM relative to control; settings: values are per cent of control; method in brief: as §1
OVCAR-5 = experiment: Growth inhibition of human OVCAR5 cells at 10 uM relative to control; settings: values are per cent of control; method in brief: as §1
OVCAR-8 = experiment: Growth inhibition of human OVCAR8 cells at 10 uM relative to control; settings: values are per cent of control; method in brief: as §1
SK-OV-3 = experiment: Growth inhibition of human SKOV3 cells at 10 uM relative to control; settings: values are per cent of control; method in brief: as §1
CCRF-CEM = experiment: Growth inhibition of human CCRF-CEM cells at 10 uM relative to control; settings: values are per cent of control; method in brief: as §1
HL-60(TB) = experiment: Growth inhibition of human HL-60(TB) cells at 10 uM relative to control; settings: read-out: INH
Method in brief: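 Single-dose cell line screen run by the NCI (NIH) in its human cancer cell line panel, which includes the leukemia line HL-60(TB). Percent growth inhibition was calculated by comparison with untreated samples.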

K562 = experiment: Growth inhibition of human K562 cells at 10 uM relative to control; settings: values are per cent of control; method in brief: as §1
MOLT-4 = experiment: Growth inhibition of human MOLT4 cells at 10 uM relative to control; settings: values are per cent of control; method in brief: as §1
[1] = Growth inhibition of human RPMI8266 cells at 10 uM relative to control; settings: values are per cent of control; method in brief: as §1
786-0 = experiment: Growth inhibition of human 786-0 cells at 10 uM relative to control; settings: values are per cent of control; method in brief: as §1
A498 = experiment: Growth inhibition of human A498 cells at 10 uM relative to control; settings: values are per cent of control; method in brief: as §1
ACHN = experiment: Growth inhibition of human ACHN cells at 10 uM relative to control; settings: values are per cent of control; method in brief: as §1
CAKI-1 = experiment: Growth inhibition of human Caki1 cells at 10 uM relative to control; settings: values are per cent of control; method in brief: as §1
SN12C = experiment: Growth inhibition of human SN12C cells at 10 uM relative to control; settings: values are per cent of control; method in brief: as §1
TK-10 = experiment: Growth inhibition of human TK10 cells at 10 uM relative to control; settings: values are per cent of control; method in brief: as §2
UO-31 = experiment: Growth inhibition of human UO31 cells at 10 uM relative to control; settings: values are per cent of control; method in brief: as §2
LOX IMVI = experiment: Growth inhibition of human LOXIMVI cells at 10 uM relative to control; settings: values are per cent of control; method in brief: as §1
M14 = experiment: Growth inhibition of human M14 cells at 10 uM relative to control; settings: values are per cent of control; method in brief: as §1

For `O=C(/C=C/c1cn(CCc2ccccc2)nn1)NO`, the growth, % of control at 10 µM (HCT-116) was 5.49%, the growth, % of control at 10 µM (HCT-15) was 75.8% and the growth, % of control at 10 µM (HT-29) was 56.9%. It also gave a growth, % of control at 10 µM (KM12) of 67.8%, a growth, % of control at 10 µM (SW-620) of 31.1% and a growth, % of control at 10 µM (BT-549) of 78%. The growth, % of control at 10 µM (MCF7) was 63.7%, the growth, % of control at 10 µM (MDA-MB-231) was 60.3% and the growth, % of control at 10 µM (MDA-MB-435) was 21.9%. For the same molecule, the growth, % of control at 10 µM (MDA-MB-468) was 56%, the growth, % of control at 10 µM (NCI/ADR-RES) was -13.7% and the growth, % of control at 10 µM (T47D) was 32.8%. The growth, % of control at 10 µM (IGROV-1) was 44.6%, the growth, % of control at 10 µM (OVCAR-3) was 61.3% and the growth, % of control at 10 µM (OVCAR-4) was 77.5%. It also gave a growth, % of control at 10 µM (OVCAR-5) of 23.5%, a growth, % of control at 10 µM (OVCAR-8) of 26.5% and a growth, % of control at 10 µM (SK-OV-3) of 57%. For the same molecule, the growth, % of control at 10 µM (CCRF-CEM) was 7.44%, the growth, % of control at 10 µM (HL-60(TB)) was -10.7% and the growth, % of control at 10 µM (K562) was 30.5%. For the same molecule, the growth, % of control at 10 µM (MOLT-4) was 3.77%, the growth, % of control at 10 µM [1] was 1.76% and the growth, % of control at 10 µM (786-0) was 26.3%. It also gave a growth, % of control at 10 µM (A498) of 52.4%, a growth, % of control at 10 µM (ACHN) of 29.3% and a growth, % of control at 10 µM (CAKI-1) of 52.9%. The growth, % of control at 10 µM (SN12C) was 64.8%, the growth, % of control at 10 µM (TK-10) was 57.7% and the growth, % of control at 10 µM (UO-31) was 37.4%. For the same molecule, the growth, % of control at 10 µM (LOX IMVI) was 44.9% and the growth, % of control at 10 µM (M14) was 44.7%.
